{"source": "paper PMC8453771", "about": "(Journal of Clinical Pharmacology, 2021)", "key": {"[1]": {"conditions": "primary metabolites in plasma; cited from earlier work"}, "[2]": {"assay_type": "in vivo, human", "in_short": "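Pooled noncompartmental data from 17 phase 1 studies in healthy subjects, fasted or light meal, no co-administered drugs; solution, suspension or tablet, 0.5–300 mg. Single dose: AUCinf; multiple dose: steady-state AUCtau (tau 24 h), day-1 Cmax.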"}, "UGT1A9 [3]": {"test_system": "UGT1A9", "assay": "UGT1A9 genotype analysis of ertugliflozin AUC pooled from phase 1 studies", "assay_type": "in vivo, human", "conditions": "for Predicted mean (90% CI) ertugliflozin AUC: Wild type, fasted", "in_short": "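AUC pooled from 20 phase 1 studies of fasted oral tablets in genotyped healthy subjects. Linear AUC-versus-dose model as for dose proportionality. Three UGT1A9 variants (*1b homozygous/heterozygous, -2152 heterozygous, *3 heterozygous) entered together as categorical covariates on slope, giving fold change versus wild type for all alleles.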"}, "[4]": {"conditions": "cited from earlier work"}, "UGT1A9 [5]": {"test_system": "UGT1A9", "conditions": "in vitro; cited from earlier work"}, "UGT2B7 and UGT2B4": {"test_system": "UGT2B7 and UGT2B4", "conditions": "in vitro; cited from earlier work"}, "[6]": {"conditions": "coadministration of rifampin; cited from earlier work"}, "[7]": {"conditions": "coadministration of mefenamic acid; PBPK modeling; cited from earlier work"}, "[8]": {"conditions": "5-mg tablet, fasted state, full model bootstrap"}}, "note": "Like-named read-outs stand apart in the source and are kept apart here.", "data": [{"molecule": "CCOc1ccc(Cc2cc([C@]34OC[C@](CO)(O3)[C@@H](O)[C@H](O[C@@H]3O[C@H](C(=O)O)[C@@H](O)[C@H](O)[C@H]3O)[C@H]4O)ccc2Cl)cc1", "note": "[ertugliflozin‐3‐O‐β‐glucuronide]", "values": [{"measurement": "pharmacological activity of metabolite", "setting": "[1]", "value": "pharmacologically inactive"}]}, {"molecule": "ertugliflozin‐2‐O‐β‐glucuronide", "values": [{"measurement": "pharmacological activity of metabolite", "setting": "[1]", "value": "pharmacologically inactive"}]}, {"molecule": "CCOc1ccc(Cc2cc([C@]34OC[C@](CO)(O3)[C@@H](O)[C@H](O)[C@H]4O)ccc2Cl)cc1", "note": "[ertugliflozin]", "values": [{"measurement": "predicted mean AUC", "setting": "[2]; [8]", "value": 437, "unit": "ng·h/mL"}, {"measurement": "predicted mean Cmax", "setting": "[2]; [8]", "value": 88.7, "unit": "ng/mL"}, {"measurement": "predicted mean AUC", "setting": "[2]; 15-mg tablet, fasted state, full model bootstrap", "value": 1380, "unit": "ng·h/mL"}, {"measurement": "AUC higher versus the tablet form", "setting": "[2]; administered as a solution", "value": 16, "unit": "%"}, {"measurement": "Cmax lower versus the tablet form", "setting": "[2]; administered as a solution", "value": 18, "unit": "%"}, {"measurement": "AUC lower relative to fasting administration", "setting": "[2]; administered with a light meal", "value": 10, "unit": "%"}, {"measurement": "Cmax lower relative to fasting administration", "setting": "[2]; administered with a light meal", "value": 46, "unit": "%"}, {"measurement": "AUC intercept, Estimate (RSE, %)", "setting": "[2]; base model", "value": "–26.5 (28.8) ng·h/mL"}, {"measurement": "AUC slope, Estimate (RSE, %)", "setting": "[2]; base model, AUC as linear function of dose", "value": "93.2 (1.50) ng·h/mL/mg"}, {"measurement": "Cmax slope, Estimate (RSE, %)", "setting": "[2]; base model, Cmax as linear function of dose", "value": "16.2 (2.20) ng/mL/mg"}, {"measurement": "relationship of AUC and Cmax to dose", "setting": "[2]; dose range 0.5 to 300 mg, healthy subjects", "value": "dose‐proportional"}, {"measurement": "AUC intercept, Estimate (RSE, %)", "setting": "[2]; full model", "value": "–33.7 (33.2) ng·h/mL"}, {"measurement": "Solution covariate: fold change in AUC slope vs tablet, Estimate (RSE, %)", "setting": "[2]; full model", "value": "1.16 (6.35)"}, {"measurement": "Solution covariate: fold change in Cmax slope vs tablet, Estimate (RSE, %)", "setting": "[2]; full model", "value": "0.821 (7.08)"}, {"measurement": "Suspension covariate: fold change in AUC slope vs tablet, Estimate (RSE, %)", "setting": "[2]; full model", "value": "1.04 (3.44)"}, {"measurement": "Suspension covariate: fold change in Cmax slope vs tablet, Estimate (RSE, %)", "setting": "[2]; full model", "value": "0.897 (4.77)"}, {"measurement": "effect of suspension formulation on AUC or Cmax relative to tablet", "setting": "[2]; full model", "value": "did not have a significant effect"}, {"measurement": "AUC slope, Estimate (RSE, %)", "setting": "[2]; full model, tablet, fasted", "value": "94.1 (1.76) ng·h/mL/mg"}, {"measurement": "Cmax slope, Estimate (RSE, %)", "setting": "[2]; full model, tablet, fasted", "value": "17.7 (1.92) ng/mL/mg"}, {"measurement": "decrease in AUC compared with wild-type UGT1A9", "setting": "UGT1A9 [3]; UGT1A9-2152 heterozygous and UGT1A9*1b heterozygous variants combined", "value": 7.3, "unit": "%"}, {"measurement": "combined effect on AUC (fold vs wild type)", "setting": "UGT1A9 [3]; UGT1A9-2152 heterozygous and UGT1A9*1b heterozygous variants, 0.988 × 0.938", "value": 0.927}, {"measurement": "Predicted mean (90% CI) ertugliflozin AUC", "setting": "UGT1A9 [3]; 5 mg tablet", "value": 436, "unit": "ng·h/mL"}, {"measurement": "Predicted mean (90% CI) ertugliflozin AUC", "setting": "UGT1A9 [3]; 15 mg tablet", "value": 1410, "unit": "ng·h/mL"}, {"measurement": "AUC intercept, Estimate (RSE, %)", "setting": "UGT1A9 [3]; base model", "value": "–63.9 (16.3) ng·h/mL"}, {"measurement": "AUC slope, Estimate (RSE, %)", "setting": "UGT1A9 [3]; base model", "value": "96.7 (1.89) ng·h/mL/mg"}, {"measurement": "AUC intercept, Estimate (RSE, %)", "setting": "UGT1A9 [3]; full model", "value": "–50.1 (22.8) ng·h/mL"}, {"measurement": "effect of UGT1A9-2152 heterozygous variant on AUC", "setting": "UGT1A9 [3]; full model, 95%CI included 1", "value": "did not have a significant effect"}, {"measurement": "AUC slope, Estimate (RSE, %)", "setting": "UGT1A9 [3]; full model, UGT1A9 wild-type subjects", "value": "97.1 (3.25) ng·h/mL/mg"}, {"measurement": "clinical relevance of UGT1A9 genotype effect on ertugliflozin exposure", "setting": "UGT1A9 [3]; healthy subjects", "value": "did not have any clinically meaningful effects"}, {"measurement": "effect of high-fat meal on ertugliflozin AUC", "setting": "[4]; 15-mg commercial tablet", "value": "no meaningful effect"}, {"measurement": "effect on ertugliflozin exposure of administration with food", "setting": "[4]", "value": "No clinically meaningful effect"}, {"measurement": "share of ertugliflozin biotransformation accounted for by glucuronidation", "setting": "[4]", "value": "~90", "unit": "%"}, {"measurement": "administered dose recovered in urine and feces as unchanged ertugliflozin", "setting": "[4]; mass-balance study in humans", "value": "~35", "unit": "%"}, {"measurement": "median time to maximum plasma concentrations (Tmax)", "setting": "[4]; multiple doses, fed", "value": 2.0, "unit": "h"}, {"measurement": "median time to maximum plasma concentrations (Tmax)", "setting": "[4]; single doses, fasted", "value": 1.0, "unit": "h"}, {"measurement": "share of glucuronide metabolite formation catalyzed by UGT1A9", "setting": "UGT1A9 [5]", "value": 81, "unit": "%"}, {"measurement": "share of ertugliflozin glucuronidation by UGT2B7 and UGT2B4", "setting": "UGT2B7 and UGT2B4", "value": 19, "unit": "%"}, {"measurement": "reduction in ertugliflozin AUC", "setting": "[6]", "value": "~39", "unit": "%"}, {"measurement": "increase in ertugliflozin AUC", "setting": "[7]", "value": "~1.5", "unit": "fold"}]}]}
